Screens from PubChem BioAssay.
A selection: hits, their analogues and other compounds. The true share with any hit is near 0.85%.
OXTR potentiate – potentiators of human oxytocin receptor; P30559; CHO-OTR cells, Fluo-8 calcium fluorescence, potentiator mode; 0% = oxytocin EC15, 100% = EC100; activation, % at 3 µM; actives 0.061% (n = 320,000); AID 2445;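 active = activation above that plate's cutoff, the mean activation of tested compounds plus 3 SD, cut at about 6.6% in these data, passing the limit was not always enough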;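 note: 100% uses oxytocin at 75 nM as the full agonist control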
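System: human OTR in CHO cells / Also added: sub-maximal oxytocin, roughly EC15 / Control set: EC15 oxytocin low, 75 nM oxytocin high / Schedule: 6 min compound pre-incubation at room temperature, 100 s kinetic read / Compound: single-point 3.0 µM / Replication: singlicate / Technique: Fluo-8 calcium dye fluorescence / Read-out basis: % activation of max/min ratio relative to oxytocin controls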
V1R ag counter – activates human V1a receptor in oxytocin agonist counter-screen; P37288; CHO-V1R cells, Fluo-8 calcium fluorescence, agonist mode; 0% DMSO, 100% 3 nM vasopressin; activation, % at 3 µM; actives 0.25% (n = 320,000);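 active = activation above the mean activation of all tested compounds plus 3 SD, per screening run, cut at about 20% in these data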;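 note: signal is peak over basal fluorescence ratio across a 100 second FLIPR read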
Target sequence (P37288 whole entry, looked up): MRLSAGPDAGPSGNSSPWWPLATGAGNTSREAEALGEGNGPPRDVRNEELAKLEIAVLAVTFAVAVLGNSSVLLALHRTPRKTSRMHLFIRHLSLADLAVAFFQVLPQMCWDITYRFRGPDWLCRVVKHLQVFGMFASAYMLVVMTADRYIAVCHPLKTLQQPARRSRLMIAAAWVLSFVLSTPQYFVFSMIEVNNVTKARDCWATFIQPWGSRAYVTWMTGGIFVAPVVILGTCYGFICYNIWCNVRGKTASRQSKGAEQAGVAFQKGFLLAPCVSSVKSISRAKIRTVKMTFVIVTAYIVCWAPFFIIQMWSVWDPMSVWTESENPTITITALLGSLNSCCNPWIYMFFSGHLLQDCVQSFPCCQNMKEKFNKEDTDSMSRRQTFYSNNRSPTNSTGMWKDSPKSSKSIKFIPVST
OXTR ag – human OXTR agonism; P30559; CHO-OTR cells, Fluo-8 calcium fluorescence; normalized: DMSO 0%, oxytocin 100%; activation, % at 3 µM; actives 0.32% (n = 320,000);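 active = activation above the mean of all tested compounds plus 3 SD, cutoff set per screening run, cut at about 20% in these data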;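 note: peak over basal fluorescence ratio from a 100 s FLIPR kinetic read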
TRPML3 ag – agonists of human TRPML3 channel; Q8TDD5; HEK293 TRPML3-YFP, Fluo-8 calcium fluorescence; 100% = the carbachol control signal; activation, % at 3 µM; actives 0.29% (n = 220,000);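 active = activation above its plate's cutoff, the mean activation of the plate's test wells plus 3 SD, cut at about 12% in these data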;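 note: 0% = DMSO only wells and 100% = carbachol wells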
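Material: HEK293 cells stably carrying human TRPML3-YFP; compound dosing: single dose, 3 µM final nominal compound, 0.3% DMSO final; incubation: 1-h 37 °C dye load, 5-s basal, 120-s post-compound reads; technique: Fluo-8 intracellular calcium fluorescence, excitation 470-495 nm, emission 515-575 nm; read-out basis: percent activation from peak-to-basal fluorescence ratio, scaled between DMSO and carbachol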
CRFR2-BP ag – agonists of human CRF-binding protein/CRF-R2 receptor complex; HEK293 CRF-R2/CRF-BP, calcium dye fluorescence (FLIPR); percent of saturating CRF peptide response; activation, % at 13.2 µM; actives 0.46% (n = 350,000); AID 588473;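 active = activation of at least 50%, plus an integration ratio under a set limit after plate pattern correction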;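 note: plate controls were neutral control wells without compound for no effect and CRF at EC100 for full effect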
TRPN1 ag – agonists of zebrafish TRPN1 channel; activation, % at 3 µM; AID 1424; HEK293 zebrafish TRPN1-YFP, Fluo-8 calcium fluorescence; 100% = response to 87 µM carbachol; actives 0.18% (n = 220,000);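 active = activation above its plate's cutoff, the mean activation of test wells on that plate plus 3 SD, cut at about 19% in these data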;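 note: 0% = DMSO alone and 100% = 87 µM carbachol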
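Material: zebrafish TRPN1-YFP in HEK293 cells; Doses: single test compound dose, 3 µM nominal, 0.3% DMSO; Timing: dye loading 1 h at 37 °C, then 30 min room temperature; Technique: intracellular calcium fluorescence with Fluo-8; Benchmarks: high carbachol 87 µM, low DMSO alone.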
* marks the source's active call; other numbers are inactive results; . = not tested or not shown.

SMILES | OXTR potentiate | V1R ag counter | OXTR ag | TRPML3 ag | CRFR2-BP ag | TRPN1 ag
COC(=O)c1ccc(NC(=O)CS(=O)(=O)c2ccccc2)cc1 | -5 | -1 | -1 | . | 0 | .
COc1cc(Nc2cc(C)nc3ncnn23)cc(OC)c1OC | 6 | 1 | 1 | 0 | 1 | 0
O=C(Nc1ccsc1C(=O)O)c1ccc(Cl)cc1 | 5 | 0 | -1 | . | -2 | .
Cc1nc2scc(C)n2c(=O)c1S(=O)(=O)Nc1ccc(OC(F)(F)F)cc1 | -3 | 10 | 9 | . | 6 | .
Clc1ccc(-c2nnnn2-c2ccc(Cl)cc2)cc1 | -12 | -2 | -3 | -1 | -8 | -2
O=C(O)c1ccccc1C(=O)Nc1ccc(Oc2cccc3ccccc23)cc1 | . | . | . | 1 | 126* | 1
COc1ccc(-n2c(C)cc(/C=C3/SC(=S)N(C)C3=O)c2C)cc1 | -2 | 0 | 2 | 1 | 58* | 2
Cc1cc(/C=C2\SC(=S)N(C)C2=O)c(C)n1-c1cccc(O)c1 | -5 | 2 | 8 | 0 | 11 | 0
COc1ccc(OC)c(C(=O)CN2C(=O)C(=O)N(C3CCCC3)C2=O)c1 | -5 | -1 | -1 | . | -3 | .
Cc1nnsc1C(=O)N/N=C/c1ccc2ccccc2c1O | -13 | 47* | 67* | 2 | 147* | 3
CSc1nc(-c2ccc(N(C)C)cc2)c(C#N)c(=O)n1C | -4 | 0 | 1 | 1 | 62* | -1
CCC(NS(=O)(=O)c1c(C)[nH]c(=O)[nH]c1=O)C12CC3CC(CC(C3)C1)C2 (configuration not stated) | -19 | 1 | -1 | 0 | 0 | 1
O=C(Nc1nnc(-c2ccc(Cl)cc2)o1)c1nc2ccccc2s1 | -7 | 6 | 5 | 0 | 187* | 0
O=c1[nH]c2cc3c(cc2cc1C(c1nnnn1C1CCCC1)N1CCCc2ccccc21)OCCO3 (configuration not stated) | . | . | . | . | 57* | .
CCOc1ccc(/C=C/C(=O)c2c(O)c3ccccc3oc2=O)cc1 | -3 | 1 | -1 | 1 | 2 | 1
CC(C)(C)C1CCC2(CC1)CC(=O)c1ccccc1O2 (configuration not stated) | 0 | 1 | -1 | . | 0 | .
Cn1cc(-c2ccccc2C(N)=O)c(=O)c2cc(Cl)ccc21 | 2 | 1 | 1 | 0 | -1 | 0
CCC(C)[C@H](NC(=O)N1CCC(C)CC1)C(=O)OC (some centres not stated) | -2 | 0 | -1 | 1 | 1 | -1
CC(=O)N1CCc2ccc(S(=O)(=O)N3CCN(C)CC3)cc21 | -3 | -1 | 1 | 1 | 203* | 2
CCCN1C(=O)/C(=C/c2c(NCCCOCC)nc3c(C)cccn3c2=O)SC1=S | . | . | . | 1 | 113* | 2
Cc1c(C(=O)N2CCCCC2)c(S(=O)(=O)NCCc2ccc(S(N)(=O)=O)cc2)c(C)n1C | -5 | 0 | 0 | . | 1 | .
COc1ccc(/C=N/Nc2ccc([N+](=O)[O-])cc2S(=O)(=O)N2CCN(C)CC2)cc1 | -5 | 0 | 0 | 1 | 56* | 1
O=C(Nc1cc(C(F)(F)F)ccc1Cl)C(Sc1cccc[n+]1[O-])c1ccccc1 (configuration not stated) | 7 | -1 | 0 | 0 | 160* | 2
CCN1C/C(=C/c2ccc(N3CCOCC3)cc2)C(=O)/C(=C/c2ccc(N3CCOCC3)cc2)C1 | -12 | 22* | 26* | 11 | 114* | 9
COc1cc(/C=C2\SC(c3ccc(C)cc3)=NC2=O)ccc1O | -4 | 2 | 4 | 0 | 50* | 1
Cc1nn(-c2ccc(C(=O)O)cc2)c2c1C(=O)CC(C)(C)C2 | -5 | 1 | 1 | 0 | -3 | 1
COC(=O)c1sc(NC(=S)NC(=O)c2ccc(F)cc2)nc1C | -2 | 0 | 1 | 1 | . | 1
CCOc1ccccc1OCCCC(=O)NNC(=O)c1nn(C)c(=O)c2ccccc12 | -6 | -1 | -1 | . | 0 | .
COc1ccc(CN2C(=O)C(CC(=O)NC3CCCC3)CC(C(=O)N(C(C)C)C(C)C)=C2C)cc1 (configuration not stated) | . | . | . | . | -1 | .
